15 molecules from ChEMBL document CHEMBL1140587, “Investigation of the terminal P4 domain in a series of D-phenylglycinamide-based factor Xa inhibitors” (Bioorg Med Chem Lett, 2007) can be followed below.

The target of data set [1] is Coagulation factor X (Homo sapiens) (UniProt P00742). Put plainly: Binding affinity to human factor10a.
A further data set deals with Plasma. The data set can be described thus: Anticoagulant activity in human plasma assessed as concentration required to double prothrombin time. It is filed as functional.
A short description of data set [2]: Cmax in rat plasma at 20 mg/kg, po. It is filed as ADME, organism-based. Also on record: dose 20 mg/kg, route oral. Summed up: (§1)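 Fasted Fisher rats (n = 3) got one 20 mpk oral gavage, suspended in acacia or CMC/Tween 80. Citrated blood was taken at set times and spun to plasma. Drug level was read as anti-Xa equivalents: plasma at 37 °C for 15 min, S-2222 substrate, human fXa 0.4 U/ml, 405 nm kinetic over 10 min. Values came from triplicate spiked-plasma standards by four-parameter logistic fit; AUC by area algorithm.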

Data set [3] can be described thus: AUC(0 to 7 hrs) in rat plasma at 20 mg/kg, po. The arrangement: time < 7 hr, dose 20 mg/kg, route oral. It is filed as ADME, organism-based. The method in brief: as §1

Chain of Coagulation factor X (Homo sapiens) (P00742 41-179 limits assumed): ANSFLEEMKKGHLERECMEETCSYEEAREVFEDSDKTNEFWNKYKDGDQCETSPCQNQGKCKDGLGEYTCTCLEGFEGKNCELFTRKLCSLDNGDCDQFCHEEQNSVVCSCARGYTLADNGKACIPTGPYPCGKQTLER
Chain of Coagulation factor X (Homo sapiens) (P00742 235-488 limits assumed): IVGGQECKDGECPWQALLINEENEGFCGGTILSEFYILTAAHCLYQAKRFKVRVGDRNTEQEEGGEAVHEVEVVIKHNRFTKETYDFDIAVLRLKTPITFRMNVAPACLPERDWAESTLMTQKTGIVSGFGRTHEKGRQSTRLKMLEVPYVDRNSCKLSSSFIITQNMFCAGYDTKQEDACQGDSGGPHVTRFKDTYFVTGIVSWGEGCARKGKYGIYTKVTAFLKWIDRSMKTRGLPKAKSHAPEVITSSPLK

For the molecule `CC(C)NCC1CCN(C(=O)[C@H](NC(=O)c2ccc3cc[nH]c3c2)c2ccccc2)CC1`, the Kapp in data set [1] was 7.8 10^6L/mol.

As for `CN1CCC(C2CCN(C(=O)[C@H](NC(=O)c3ccc4cc[nH]c4c3)c3ccccc3)CC2)CC1`, in data set [1], the Kapp is 450 10^6L/mol. The Activity with Plasma was 1.5 µM. Besides, the Cmax in data set [2] was found to be 4 µM. Besides, in data set [3], the exposure AUC(0-t) at 7 h worked out at 19000 ng·h/mL.

For the molecule `CCN(CC)CC1CCN(C(=O)[C@H](NC(=O)c2ccc3cc[nH]c3c2)c2ccccc2)CC1`, in data set [1], the Kapp was 28 10^6L/mol. Also, the Activity with Plasma came to 2.3 µM.

As for `O=C(N[C@@H](C(=O)N1CCC(CN2CCCCC2)CC1)c1ccccc1)c1ccc2cc[nH]c2c1`, the Kapp in data set [1] is 48 10^6L/mol. In addition, the Activity with Plasma was found to be 1.2 µM. In data set [2], this molecule gave a Cmax of 4.7 µM. In data set [3], the AUC(0-t) at 7 h was determined as 23000 ng·h/mL.

For the molecule `O=C(N[C@@H](C(=O)N1CCC(CN2CCC[C@H]2CO)CC1)c1ccccc1)c1ccc2cc[nH]c2c1`, the Kapp in data set [1] was 9.7 10^6L/mol.

`O=C(N[C@@H](C(=O)N1CCC(CN2CCC[C@@H]2CO)CC1)c1ccccc1)c1ccc2cc[nH]c2c1`: the Kapp in data set [1] is 18 10^6L/mol. In the data set on Plasma, the Activity worked out at 2.2 µM.

Consider `O=C(N[C@@H](C(=O)N1CCC(CN2CCC(CO)CC2)CC1)c1ccccc1)c1ccc2cc[nH]c2c1`, for which the Kapp in data set [1] was 0.7 10^6L/mol.

`O=C(N[C@@H](C(=O)N1CCC(CN2CCC(O)C2)CC1)c1ccccc1)c1ccc2cc[nH]c2c1` (stereo not given in full): the Kapp in data set [1] was 5 10^6L/mol.

For `O=C(N[C@@H](C(=O)N1CCC(CN2CC[C@@H](O)C2)CC1)c1ccccc1)c1ccc2cc[nH]c2c1`, the Kapp in data set [1] is 4 10^6L/mol.

In the case of `O=C(N[C@@H](C(=O)N1CCC(CN2CCNCC2)CC1)c1ccccc1)c1ccc2cc[nH]c2c1`, the Kapp in data set [1] is 3.9 10^6L/mol.

Regarding `O=C(N[C@@H](C(=O)N1CCC(CN2CCCCC2)CC1)c1ccccc1)c1ccc2c(Cl)c[nH]c2c1`, the Kapp in data set [1] was 710 10^6L/mol. Also, the Activity in the data set on Plasma worked out at 1.1 µM. The molecule also had a Cmax in data set [2] of 1.7 µM. The same molecule gave an AUC(0-t) at 7 h in data set [3] of 10000 ng·h/mL.

In the case of `CN1CCN(CC2CCN(C(=O)[C@H](NC(=O)c3ccc4cc[nH]c4c3)c3ccccc3)CC2)CC1`, the Kapp in data set [1] is 1.5 10^6L/mol.

For `O=C(N[C@@H](C(=O)N1CCC(CN2CCCC2)CC1)c1ccccc1)c1ccc2cc[nH]c2c1`, the Kapp in data set [1] is 24 10^6L/mol. Further, the Activity with Plasma came out at 2.2 µM.

For `O=C(N[C@@H](C(=O)N1CCC(CN2CCC(O)CC2)CC1)c1ccccc1)c1ccc2cc[nH]c2c1`, the Kapp in data set [1] is 10 10^6L/mol.

On to `Cc1c[nH]c2cc(C(=O)N[C@@H](C(=O)N3CCC(CN4CCCCC4)CC3)c3ccccc3)ccc12`, for which the Kapp in data set [1] was 110 10^6L/mol. Moreover, in the data set on Plasma, the Activity is 1.5 µM. Moreover, the Cmax in data set [2] is 2.4 µM. Besides, the AUC(0-t) at 7 h in data set [3] came to 14000 ng·h/mL.

For orientation: Cmax means the maximum level reached in the sampled fluid or tissue. Usually AUC(0-t) stands for exposure summed from dosing to a finite time, without extrapolation to infinity. Low values mean low exposure, high ones high exposure.
